Results reported in ChEMBL document CHEMBL1144713, “New selective inhibitors of steroid 11beta-hydroxylation in the adrenal cortex. Synthesis and structure-activity relationship of potent etomidate analogues” (J Med Chem, 2008).

Assays:
[1] = Inhibition on cortisol secretion in human NCI-H295 cells after 48 hrs; assay type: functional, cell-based; conditions: for IC50: Homo sapiens, NCI-H295, 48 h
Summary of the method: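 NCI-h295 adrenocortical cells grown in RPMI 1640 with insulin, transferrin, selenium and 5% FCS. Compounds at 10 nM–100 µM added to 1 million cells/mL for 48 h, in triplicate. Supernatant cortisol measured by RIA and expressed as percent of control, with control from six uninhibited determinations. IC50 derived from these percentages.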

Rattus norvegicus = species on record: Rattus norvegicus; assay: (§1) Displacement of [131I]IMTO from CYP450c 11 in Wistar rat adrenal membrane; assay type: cell membranes
Summary of the method: (§2)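 Crude membranes from whole adrenals of adult male Wistar rats, homogenized in 10 mM K2HPO4/10 mM HEPES pH 7.1 and washed; 0.06–0.1 mg original tissue per vial. Competitors at 0.1 nM–300 µM with 2 nM 131I-IMTO (carrier added) in buffer containing 150 mM NaCl, 23 °C, 20–30 min. Filtration, γ counting. Nonspecific binding with 10 µM ETO. IC50 and Hill coefficient from curve fit, mean ± SD.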

[2] = as §1; assay type: cell membranes; summary of the method: as §2

For `COC(=O)c1cncn1Cc1ccccc1`, the logIC50 [1] was 1.51, the IC50 [1] was 32.1 nM and the logIC50 (Rattus norvegicus) was 1.46. It also gave an IC50 [2] of 28.8 nM.
For `COC(=O)c1cncn1[C@@H](C)c1ccccc1`, the logIC50 [1] was 2.77, the IC50 [1] was 593 nM and the logIC50 (Rattus norvegicus) was 2.69. For the same molecule, the IC50 [2] was 492 nM.
`COC(=O)c1cncn1[C@H](C)c1ccc(I)cc1` [IODOMETOMIDATE I-123, R-] gave a logIC50 [1] of 0.84, an IC50 [1] of 6.95 nM and a logIC50 (Rattus norvegicus) of 0.954. For the same molecule, the IC50 [2] was 8.98 nM.
`COC(=O)c1cncn1Cc1cccnc1` gave an IC50 [2] of 870 nM.
`CCOC(=O)c1cncn1[C@H](C)c1ccc(I)cc1` gave an IC50 [2] of 4.37 nM.
`C[C@H](c1ccccc1)n1cncc1C(=O)OCCF` showed a logIC50 [1] of 1.11, an IC50 [1] of 8.92 nM and a logIC50 (Rattus norvegicus) of 0.46. It also gave an IC50 [2] of 2.89 nM.
`C[C@H](c1ccccc1)n1cncc1C(=O)O` showed an IC50 [2] of 123000 nM.
With `COC(=O)c1cncn1[C@H](C)c1ccc(Br)cc1` the IC50 [2] was 8.95 nM.
`COC(=O)c1cncn1[C@H](C)c1cccnc1` showed a logIC50 [1] of 1.72, an IC50 [1] of 52.2 nM and a logIC50 (Rattus norvegicus) of 1.32. For the same molecule, the IC50 [2] was 20.7 nM.
`CCCOC(=O)c1cncn1[C@H](C)c1ccccc1` gave an IC50 [2] of 2.89 nM.
`COC(=O)c1cncn1[C@@H]1CCc2ccccc21` gave an IC50 [2] of 3.26 nM.
`COC(=O)c1cncn1[C@H](C)c1cccc(I)c1` gave an IC50 [2] of 4.44 nM.
Work on `COC(=O)c1cncn1[C@H](C)c1ccc(C)cc1` yielded an IC50 [2] of 3.58 nM.
In the case of `CON(C)C(=O)c1cncn1[C@H](C)c1ccccc1`, the logIC50 [1] is reported as 1.45, the IC50 [1] is reported as 19.5 nM and the logIC50 (Rattus norvegicus) is reported as 1.18. For the same molecule, the IC50 [2] was 14 nM.
Molecule `COC(=O)c1cncn1[C@H](C)c1ccccc1` has a logIC50 [1] of 1.14, an IC50 [1] of 13.9 nM and a logIC50 (Rattus norvegicus) of 0.57. The IC50 [2] was 3.69 nM.
For `COC(=O)c1cncn1[C@H](C)c1ccc(CO)cc1`, the IC50 [2] was 3.29 nM.
In the case of `CCOC(=O)c1cncn1[C@H](C)c1ccccc1` [ETOMIDATE], the logIC50 [1] is reported as 0.66, the IC50 [1] is reported as 4.57 nM and the logIC50 (Rattus norvegicus) is reported as 0.033. For the same molecule, the IC50 [2] was 1.08 nM.
Work on `CC[C@H](c1ccccc1)n1cncc1C(=O)OC` yielded an IC50 [2] of 6.23 nM.
Molecule `CC(C)OC(=O)c1cncn1[C@H](C)c1ccccc1` has an IC50 [2] of 1.42 nM.
`CNC(=O)c1cncn1[C@H](C)c1ccccc1` showed a logIC50 [1] of 2.21, an IC50 [1] of 135 nM and a logIC50 (Rattus norvegicus) of 2.33. It also gave an IC50 [2] of 215 nM.
Work on `CC(=O)c1cncn1[C@H](C)c1ccccc1` yielded a logIC50 [1] of 1.96, an IC50 [1] of 59 nM and a logIC50 (Rattus norvegicus) of 1.78. For the same molecule, the IC50 [2] was 59.8 nM.
